Series [1] in a line: Inhibition of Influenza A virus (A/Duck/Guangdong/674/2014(H5N6)) Neuraminidase N6 preincubated for 10 mins followed by MUNANA substrate addition and measured after 40 mins by fluorescence method.
Series [2] deals with Influenza A virus. In words: Antiviral activity against Influenza A virus (A/Chicken/China/415/2013 (H9N2)) infected in chicken embryonated eggs assessed as chicken embryo survival at 10 to 0.156 mM incubated with virus for 1 hr followed by inoculation and measured after 72 hrs relative to control. The series is classed as functional.
The nature of series [3]: Cytotoxicity against CEF after 48 hrs by CCK8 assay. Details: species or system Gallus gallus. To be noted: chicken, CEF cells. The essentials: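 Uninfected chicken embryo fibroblasts are given compound, serially diluted 3-fold in DMEM with 1% FBS from a DMSO stock, at 37 °C and 5% CO2 for 48 h. Viability is read as A450 after 90 min with CCK-8 at 37 °C. CC50 is derived as for EC50.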

Series [4] concerns Influenza A virus. In words: Antiviral activity against Influenza A virus (A/goose/Guangdong/SH7/2013(H5N1)) infected in chicken embryo fibroblasts assessed as protection against virus-induced cytopathic effect incubated for 48 hrs by CCK8 assay. The series is classed as functional, organism-based.
The subject of series [5] is Influenza A virus. As to the kind of experiment: Antiviral activity against Influenza A virus (A/Chicken/Hebei/LZF/2014(H5N2)) infected in chicken embryo fibroblasts assessed as protection against virus-induced cytopathic effect incubated for 48 hrs by CCK8 assay. The format is functional, organism-based. Background: Cytopathic effects are the visible damage that an infection or toxin causes in cultured cells.

Series [6] relates to Influenza A virus. In words: Antiviral activity against Influenza A virus (A/Chicken/Hebei/LZF/2014(H5N2)) infected in chicken embryonated eggs assessed as chicken embryo survival at 10 mM incubated with virus for 1 hr followed by inoculation and measured after 72 hrs relative to control. The format is functional.
For series [7], the system named is Influenza A virus. As to the kind of experiment: Antiviral activity against Influenza A virus (A/Chicken/Hebei/LZF/2014(H5N2)) infected in chicken embryonated eggs assessed as protection against virus-induced chicken embryo death at 2.5 to 0.156 mM incubated with virus for 1 hr followed by inoculation and measured after 72 hrs. The series is classed as functional, organism-based.

Series [8] has as its system Influenza A virus. As to the kind of experiment: Antiviral activity against Influenza A virus (A/Duck/Guangdong/674/2014(H5N6)) infected in chicken embryo fibroblasts assessed as protection against virus-induced cytopathic effect incubated for 48 hrs by CCK8 assay. The format is functional, organism-based.
For series [9], the system named is Influenza A virus. As to the kind of experiment: Antiviral activity against Influenza A virus (A/Chicken/China/415/2013 (H9N2)) infected in chicken embryonated eggs assessed as chicken embryo survival at 10 to 0.625 mM incubated with virus for 1 hr followed by inoculation and measured after 72 hrs relative to control. The format is functional.

Activity calls are given as the source filed them. No cut-off for these calls is given here.

Regarding `CCC(CC)O[C@@H]1C=C(C(=O)NCc2cn(CCc3ccc(Br)cc3)nn2)C[C@H](N)[C@H]1NC(C)=O`, the IC50 – broadly, the concentration needed to halve the response being measured – in [1] is 6.34 µM. Molecule `CCC(CC)O[C@@H]1C=C(C(=O)NCc2cn(Cc3ccc(F)cc3)nn2)C[C@H](N)[C@H]1NC(C)=O` returned an IC50 in series [1] of 3.2 µM. This IC50 is about 2-fold lower than that of the molecule before. Still for that read-out and setting: next, `CCC(CC)O[C@@H]1C=C(C(=O)NCc2cn(Cc3cccc(F)c3)nn2)C[C@H](N)[C@H]1NC(C)=O`: 2 µM; `CCC(CC)O[C@@H]1C=C(C(=O)NCc2cn(Cc3ccc(Cl)c(F)c3)nn2)C[C@H](N)[C@H]1NC(C)=O`: 2.8 µM. Take `CCC(CC)O[C@@H]1C=C(C(=O)NCc2cn(Cc3ccc(Br)cc3)nn2)C[C@H](N)[C@H]1NC(C)=O`: the Activity is given as >80% in the series on Influenza A virus [2] and 20% in the series on Influenza A virus [6]. The CC50 – broadly, the concentration at which the toxic effect on the cells reaches its halfway point – at 48 h in series [3] was > 1000 µM. Also, the values for the EC50 in the series on Influenza A virus [4], with Influenza A virus [5] and in the series with Influenza A virus [8] were 2.45 µM, 0.43 µM and 2.8 µM, respectively. The outcome in the series on Influenza A virus [7] was inactive. This molecule also displayed an IC50 in series [1] of 0.16 µM. For `CCC(CC)O[C@@H]1C=C(C(=O)NC(C)(C)c2cn(Cc3ccc([N+](=O)[O-])cc3)nn2)C[C@H](N)[C@H]1NC(C)=O`, in [1], the IC50 is > 10 µM.

On to `CCC(CC)O[C@@H]1C=C(C(=O)NCc2cn(Cc3ccc([N+](=O)[O-])cc3)nn2)C[C@H](N)[C@H]1NC(C)=O`, for which the IC50 in series [1] was 1.17 µM. The same measure, in the same setting: next, `CCC(CC)O[C@@H]1C=C(C(=O)NCc2cn(Cc3cccc([N+](=O)[O-])c3)nn2)C[C@H](N)[C@H]1NC(C)=O`: 2.85 µM; `CCC(CC)O[C@@H]1C=C(C(=O)NCc2cn([C@H]3C[C@H](n4cc(C)c(=O)[nH]c4=O)O[C@@H]3CO)nn2)C[C@H](N)[C@H]1NC(C)=O`: 0.29 µM; `CCC(CC)O[C@@H]1C=C(C(=O)NCCc2cn([C@H]3C[C@H](n4cc(C)c(=O)[nH]c4=O)O[C@@H]3CO)nn2)C[C@H](N)[C@H]1NC(C)=O`: > 10 µM.

For the molecule `CCC(CC)O[C@@H]1C=C(C(=O)NCc2cn(Cc3ccccc3[N+](=O)[O-])nn2)C[C@H](N)[C@H]1NC(C)=O`, the IC50 in series [1] was > 10 µM.

In the case of `CCC(CC)O[C@@H]1C=C(C(=O)NCc2cn(CC(=O)N3CCOCC3)nn2)C[C@H](N)[C@H]1NC(C)=O`, the CC50 at 48 h in [3] is > 1000 µM. The EC50 (in general, the concentration at which the effect is half-maximal) was 3.1 µM in the series on Influenza A virus [4], 1 µM with Influenza A virus [5] and 3.78 µM with Influenza A virus [8]. This molecule yielded an IC50 in series [1] of 0.79 µM. For the molecule `CCC(CC)O[C@@H]1C=C(C(=O)NC(C)(C)c2cn(Cc3ccc(Br)cc3)nn2)C[C@H](N)[C@H]1NC(C)=O`, the IC50 in series [1] was > 10 µM. Regarding `CCC(CC)O[C@@H]1C=C(C(=O)NCc2cn(Cc3ccccc3Cl)nn2)C[C@H](N)[C@H]1NC(C)=O`, in series [3], the CC50 at 48 h is > 1000 µM. For the same molecule, the values for the EC50 in the series on Influenza A virus [4], in the series on Influenza A virus [5] and in the series on Influenza A virus [8] were 3.32 µM, 0.47 µM and 8.6 µM, respectively. This molecule registered an IC50 in series [1] of 0.13 µM. In [1], `CCC(CC)O[C@@H]1C=C(C(=O)NCc2cn(Cc3cccc(Cl)c3)nn2)C[C@H](N)[C@H]1NC(C)=O` registered an IC50 of 2.56 µM. As to `CCC(CC)O[C@@H]1C=C(C(=O)NCc2cn(Cc3ccccc3Br)nn2)C[C@H](N)[C@H]1NC(C)=O`, the IC50 in series [1] was > 10 µM. On the same count and under the same terms, with `CCC(CC)O[C@@H]1C=C(C(=O)NCc2cn(Cc3ccccc3)nn2)C[C@H](N)[C@H]1NC(C)=O` the figure was 1 µM; with `CCC(CC)O[C@@H]1C=C(C(=O)NCc2cn(C3CCCCC3)nn2)C[C@H](N)[C@H]1NC(C)=O`, 2.01 µM.

On to `CCC(CC)O[C@@H]1C=C(C(=O)NC(C)(C)c2cn([C@H]3C[C@H](n4cc(C)c(=O)[nH]c4=O)O[C@@H]3CO)nn2)C[C@H](N)[C@H]1NC(C)=O`, for which the CC50 at 48 h in series [3] is > 1000 µM. For the same molecule, the figures for the EC50 in the series with Influenza A virus [4], in the series with Influenza A virus [5] and in the series on Influenza A virus [8] were 6.28 µM, 0.53 µM and > 20 µM, respectively. The molecule also showed an IC50 in series [1] of 0.58 µM. The molecule `CCC(CC)O[C@@H]1C=C(C(=O)NCc2cn(CCc3ccccc3)nn2)C[C@H](N)[C@H]1NC(C)=O` had an IC50 in series [1] of 0.57 µM. That is a sub-micromolar value. In [1], `CCC(CC)O[C@@H]1C=C(C(=O)NCc2cn(Cc3ccc(C)cc3)nn2)C[C@H](N)[C@H]1NC(C)=O` registered an IC50 of 5.5 µM. Against the preceding molecule, the IC50 is about 9.6-fold higher.

For the molecule `CCC(CC)O[C@@H]1C=C(C(=O)NCCc2cn(Cc3ccc([N+](=O)[O-])cc3)nn2)C[C@H](N)[C@H]1NC(C)=O`, in series [1], the IC50 amounted to 7.6 µM. The IC50 values of the last two molecules are within 1.5-fold of each other.

The molecule `CCC(CC)O[C@@H]1C=C(C(=O)NCc2cn(Cc3ccc(-c4ccccc4)cc3)nn2)C[C@H](N)[C@H]1NC(C)=O` registered an IC50 in series [1] of 2.2 µM. This IC50 lies about 3.5-fold lower than the previous one. Take `CCC(CC)O[C@@H]1C=C(C(=O)O)C[C@H](N)[C@H]1NC(C)=O` [OSELTAMIVIR CARBOXYLATE]: in series [3], the CC50 at 48 h is > 1000 µM. In addition, the EC50 in the series with Influenza A virus [4] was 0.22 µM; in the series with Influenza A virus [5], 0.18 µM; with Influenza A virus [8], 0.43 µM. The figures for the Activity in the series on Influenza A virus [6] and in the series with Influenza A virus [9] were 80% and >80%, respectively. For the same molecule, the result in the series with Influenza A virus [7] was inactive. In series [1], this molecule gave an IC50 of 0.018 µM. In [1], `CCC(CC)O[C@@H]1C=C(C(=O)NCc2cn(CSc3ccccc3)nn2)C[C@H](N)[C@H]1NC(C)=O` yielded an IC50 of 4.59 µM. In other words, the single-digit micromolar range. Same read-out and setting: with `CCC(CC)O[C@@H]1C=C(C(=O)NCc2cn(CC(=O)N3CCCC3)nn2)C[C@H](N)[C@H]1NC(C)=O` the figure was 1.4 µM; with `CCC(CC)O[C@@H]1C=C(C(=O)NCCc2cn(Cc3ccc(Br)cc3)nn2)C[C@H](N)[C@H]1NC(C)=O`, > 10 µM.

Source of the values: ChEMBL document CHEMBL4402551 (Eur J Med Chem, 2020).
